# Measurements of several laboratories.
# Lines come from different studies, so protocols differ.
# CSF1R: Macrophage colony-stimulating factor 1 receptor (CSF1R, Homo sapiens, UniProt P07333)
# CSF1R autoinhibited: Macrophage colony-stimulating factor 1 receptor, autoinhibited (CSF1R, Homo sapiens, UniProt P07333)
SMILES,target,observed,method,concentration,remaining binding
C[C@H]1CCN(c2nccc(-c3cnn4ncccc34)n2)C1,CSF1R,binding,,1 µM,100%
Cc1cnc(Nc2ccc(C(=O)N3CCC(N4CCCC4)CC3)cc2)nc1-c1cc2ccccc2s1,CSF1R,binding,competition with immobilised ligand,1 µM,12%
Nc1ncc2c(n1)-c1c([nH]c3ccc(C#CC4CC4)cc13)CCCC2,CSF1R,binding,competition with immobilised ligand,1 µM,98%
c1cncc(-c2cccc(Nc3nccc(NC4CCCCC4)n3)c2)c1,CSF1R autoinhibited,binding,competition with immobilised ligand,10 µM,0%
CCN1CCN(Cc2ccc(C(=O)Nc3ccc(C)c(Oc4ccc5c(c4)CC(=O)N5)c3)cc2C(F)(F)F)CC1,CSF1R autoinhibited,binding,competition with immobilised ligand,1 µM,100%
CN(C)c1nccc(-c2cnc3ncccn23)n1,CSF1R,binding,,1 µM,100%
Cc1nc(NC(=O)N2CCC[C@H]2C(N)=O)sc1-c1ccnc(C(C)(C)C(F)(F)F)c1,CSF1R,binding,competition with immobilised ligand,10 µM,68%
C[C@@H](c1ccc(-n2cnc3c(N)ncnc32)cc1)N1CCc2nn(C)c(Cc3ccccc3)c2C1=O,CSF1R,binding,competition with immobilised ligand,0.1 µM,100%
C[C@@H]1CN(c2ccc3ncc(-c4ccc5[nH]nc(C6CC6)c5c4)n3n2)C[C@H](C)O1,CSF1R,binding,competition with immobilised ligand,50 nM,100%
CN(C)c1nccc(-c2cnn3ncccc23)n1,CSF1R,binding,,1 µM,100%
CC(=O)N1CCC(c2ccc(C(=O)NC3=NCCN3)cc2C(F)(F)F)CC1,CSF1R,cell-free assay,competition with immobilised ligand,1 µM,100%
CN(CCCC(F)(F)F)c1nccc(-c2cnn3ncccc23)n1,CSF1R,binding,,1 µM,93%
C=CC(=O)N1CCC(C(=O)NCC(=O)N2CCN(c3nc(-c4cnc(N)nc4C(F)F)nc(N4CCOCC4)n3)CC2)CC1,CSF1R,binding,competition with immobilised ligand,1 µM,77%
COc1ncc2cc3ccccc3nc2c1C#N,CSF1R autoinhibited,cell-free assay,competition with immobilised ligand,5 µM,97%
c1cnn2ncc(-c3ccnc(N4CCC45COC5)n3)c2c1,CSF1R autoinhibited,binding,,1 µM,64%
CNC(=O)Nc1ccc2c(c1)[C@@]1(CC2)OC(=O)N(CC(=O)N(Cc2ccc(F)cc2)[C@@H](C)C(F)(F)F)C1=O,CSF1R autoinhibited,cell-free assay,competition with immobilised ligand,1 µM,100%
COc1cnc(Nc2cccc(S(N)(=O)=O)c2)nc1N1CCN(c2ccccc2)CC1,CSF1R autoinhibited,binding,competition with immobilised ligand,1 µM,99%
CC1CCCN1c1nccc(-c2cnn3ncccc23)n1 (stereo not shown),CSF1R autoinhibited,binding,,1 µM,99%
O=C(Nc1ccc(Oc2ccc(F)cc2)cc1)N1CCc2ncccc2[C@H]1c1ccc(F)cc1,CSF1R autoinhibited,cell-free assay,competition with immobilised ligand,1 µM,95%
O=C(c1ccc(Nc2nccc(-c3cc4ccccc4s3)n2)cc1)N1CCC(N2CCCC2)CC1,CSF1R autoinhibited,binding,competition with immobilised ligand,1 µM,77%
CCC(=O)N[C@H]1CC[C@@H](C(=O)N(C)c2ccc(-c3nc4ccccc4o3)cc2)C1,CSF1R autoinhibited,cell-free assay,competition with immobilised ligand,1 µM,56%
N#Cc1ccccc1CSc1nnc2c(n1)[nH]c1ccccc12,CSF1R,binding,competition with immobilised ligand,10 µM,100%
CS(=O)(=O)N1CCCC(NC(=O)[C@H](CCC2CCCCC2)NC(=O)c2ccc(CNc3ncnc4c3nnn4-c3ccccc3)cc2)C1 (stereo partly shown),CSF1R autoinhibited,cell-free assay,competition with immobilised ligand,0.1 µM,100%
N[C@H]1CCN(c2nccc(-c3cnn4ncccc34)n2)C1,CSF1R autoinhibited,binding,,1 µM,100%
FC(F)(F)Oc1cccc(-c2cnc3ccc(-c4ccncc4)nn23)c1,CSF1R,cell-free assay,competition with immobilised ligand,5 µM,59%
CN(C)c1ncc(F)c(-c2cnn3ncccc23)n1,CSF1R,binding,,1 µM,91%
CNC(=O)[C@@H]1CC[C@@H](n2c(-c3ccc4cnccc4c3)nc3ccc(C(=O)NCc4cccc(C(N)=O)c4)cc32)C1,CSF1R,binding,competition with immobilised ligand,1 µM,100%
O=C(NCCCN1CCOCC1)c1ccc(Nc2ncc(Cl)c(-c3ccc(Cl)s3)n2)cc1,CSF1R autoinhibited,binding,competition with immobilised ligand,1 µM,42%
O=c1nc(-c2ccccn2)sc2ccccc12,CSF1R,cell-free assay,competition with immobilised ligand,1 µM,85%
O=C(Nc1c[nH]nc1C(=O)NC1CCNCC1)c1cc(F)cc(F)c1,CSF1R,binding,competition with immobilised ligand,1 µM,100%
CO[C@@H](C)c1c(Nc2ccc([C@@H](N(C)C(=O)C3CCS(=O)(=O)CC3)C(F)(F)F)cc2)cnc2cc(Cl)nn12,CSF1R,cell-free assay,competition with immobilised ligand,1 µM,72%
O=C(c1ccc(Nc2ncc(Cl)c(-c3ccc(Cl)s3)n2)cc1)N1CCC(N2CCCC2)CC1,CSF1R autoinhibited,binding,competition with immobilised ligand,1 µM,17%
CCS(=O)(=O)c1cc2cc(C[C@@](O)(CC(C)(C)c3ccc(F)cc3C(N)=O)C(F)(F)F)[nH]c2cn1,CSF1R,cell-free assay,competition with immobilised ligand,1 µM,100%
O=C(NCCCN1CCOCC1)c1ccc(Nc2nccc(-c3cc4ccccc4s3)n2)cc1,CSF1R,binding,competition with immobilised ligand,1 µM,50%
O=C(NCC1CCOCC1)c1n[nH]cc1NC(=O)c1c(F)cccc1F,CSF1R,binding,competition with immobilised ligand,1 µM,100%
COc1cnc(Nc2cccc(S(N)(=O)=O)c2)nc1N1CCN(c2ccccc2)C(=O)C1,CSF1R,binding,competition with immobilised ligand,1 µM,100%
O=C(c1ccc(Nc2ncc(Cl)c(-c3cc4ccccc4s3)n2)cc1)N1CCC(N2CCCC2)CC1,CSF1R autoinhibited,binding,competition with immobilised ligand,1 µM,56%
